Assay results taken from ChEMBL document CHEMBL4513216, “Probing the Open Global Health Chemical Diversity Library for Multistage-Active Starting Points for Next-Generation Antimalarials” (ACS Infect Dis, 2020).

assay: Toxicity liver stage against HepG2, at 10uM; format: cell-based; parameters: test concentration 10 uM, cell line HepG2-A16-CD81EGFP; conditions: human, HepG2-A16-CD81EGFP cells; read-out: INHIBITION
Outline: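 Uninfected HepG2-A16-CD81EGFP cells, 3 × 10^3 per well, 1536-well, plated on prespotted compound at 10 μM final, parasite-free screening media added to match infected plates; puromycin 10 μM positive, DMSO 0.5% negative; run in parallel with 48 h PbLuc assay at 37 °C, 5% CO2; viability by CellTiter-Glo luminescence, normalized to controls.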

Structure (SMILES) | cytotoxicity at 10 µM [%]
Cc1cc(NC(=O)CN(c2ccccc2)C(C)C)on1 | -1.54
O=C(NCC(Cc1cccc(F)c1)N1CCCC1=O)c1ccc(=O)[nH]n1 (configuration not stated) | -0.634
NC(=O)CN1CCC(C(=O)NCCc2nc(-c3ccccc3)cs2)CC1 | -7.85
CN1CCCc2cc(CNC(=O)c3cc[n+]([O-])cc3)ccc21 | -1.11
CCOC(=O)C1CCN(C(=O)CN2CCCC2c2ccsc2)CC1 (configuration not stated) | -5.42
Cc1csc(CN(CC2CCCO2)C(=O)c2occc2C)n1 (configuration not stated) | 0.489
CC1CCN(Cn2nc(-c3ccc(F)cc3)oc2=O)CC1 | -2.55
c1csc(CN2CCc3c(CNc4nncs4)cncc3C2)c1 | -70.1
Cn1ccc(CS(=O)(=O)Cc2cccc(F)c2)cc1=O | 6.83
CN(C)C(=O)c1nc(CN2CC(c3ccccc3)CC2=O)no1 (configuration not stated) | 0.624
Cc1cc(CN2CCCC2c2noc(C3CC3)n2)c2ccccc2n1 (configuration not stated) | 49.5
Cn1cc(CCC(=O)N2C[C@@H]3CC[C@H]2CN(Cc2cccnc2)C3)cn1 | -12.4
CC(=O)N1Cc2ccccc2CC1C(=O)Nc1ccc(N(C)C)cn1 (configuration not stated) | -1.92
CCOC(=O)N1CC(=O)N(CCc2ccccc2)CC(O)C1 (configuration not stated) | -4.73
CNCC(=O)Nc1ccc(-c2cnc(NCCS(C)(=O)=O)nc2)cc1 | -3.08
Cc1cccc(CN2CCCC3(Cc4ccccc4CNC3=O)C2)n1 (configuration not stated) | 5.37
CC(=O)N[C@@H]1CN(C(=O)c2cccc(C(F)(F)F)c2)C[C@H]1O | 1.9
CCOCC(=O)NCCn1ccc(-c2ccccn2)n1 | 11.4
Cc1nn(C)cc1C(C)Nc1ncnc2sccc12 (configuration not stated) | 14.1
Cc1ccc2cccc(C(=O)N3CCN(c4cccnn4)CC3)c2n1 | 1.91
COC[C@@]12CCO[C@@H]1CCN(C(=O)Cc1ccccc1F)C2 | -7.27
CC(C)(C)c1nc(CN2CCC(c3ccnn3CCO)CC2)no1 | -5.22
O=C(CN1CCCCC1Cn1cncn1)NCc1ccccn1 (configuration not stated) | -4.02

Structure (SMILES) | cytotoxicity at 10 µM [%]
COc1ccc(C2(NC(=O)c3ccc(=O)n(C)n3)CCCC2)cc1 | -0.308
CN1CCCc2sc(C(=O)NCc3cccnc3)nc21 | 14.9
O=C(NCc1nn(-c2ccccc2)c2c1CCC2)NC1CCOCC1 | -8.72
CC(C)c1cc(N2CC[C@H](F)C2)n2nccc2n1 | -2.56
CC(C)N[C@@H]1CC[C@@H]1NC(=O)c1ccccc1OC(F)(F)C(F)F | 1.77
CCN(CC)CC(=O)N(C)C(c1cccc(F)c1)c1ccccn1 (configuration not stated) | -6.54
COC(=O)CNC(=O)CSCc1nc(O)c2cc(C(C)C)sc2n1 | 7.72
COc1ccccc1OCCCN(C)c1cc(C)nc(N)n1 | 1.39
COc1cc(C(=O)NCc2ccc3c(c2)CCCN3C)cc(OC)c1Br | -6.69
O=C(C1CCC1)N1CCc2onc(Cn3cccn3)c2C1 | -1.13
O=C1NC2(CCNCC2)CC1c1ccncc1 (configuration not stated) | -60.7
CC(CC#N)N(C)Cc1ccc(F)cc1C#N (configuration not stated) | -6.69
CS(=O)(=O)N1CCN(C(=O)c2cc(-c3cccs3)cs2)CC1 | 1.8
Cc1cnn(C2CCCN(C(=O)CCc3nccs3)C2)c1 (configuration not stated) | -4.49
Cc1ccc(C)c(S(=O)(=O)NCCNc2ccc(-n3cccc3)nn2)c1 | 1.77
CN(Cc1cn(C2CCNCC2)nn1)CC1CCCO1 (configuration not stated) | -4.76
CN(C)c1cc2c(nn1)CCN(C(=O)C1COc3ccccc3C1)C2 (configuration not stated) | 14.3
CN(C)C(=O)CN1CCC2(COCc3cnc(-c4ccccc4)nc32)C1 (configuration not stated) | -96.7
CCCc1nnc(SCc2cc(=O)n3c4c(sc3n2)CCCC4)[nH]1 | -1.05
CCN(Cc1ccc2c(c1)OCO2)C(=O)c1ccc(C)[nH]c1=O | -7.21
OC1(CNc2ccc(Br)cn2)CCSCC1 | 5.63
Cc1cccc(CN2CCCC(O)(CNCc3cccc(F)c3)C2=O)c1 (configuration not stated) | -12.1
O=C(c1cnccn1)N1CCc2ncnc(C3CCOC3)c2CC1 (configuration not stated) | -81.9

Structure (SMILES) | cytotoxicity at 10 µM [%]
O=C(NCCc1cccnc1)NCCc1cccs1 | -1.51
COCCN(CC(N)=O)CC1CCCN(C2Cc3ccccc3C2)C1 (configuration not stated) | -3.01
CN1CC2(CNCCN(C(=O)Nc3ccccc3)C2)CC1=O (configuration not stated) | 1.26
CCCOc1ccccc1CCCNc1ncnc2oc(C)nc12 | 22.4
CCN(CC1CCCO1)S(=O)(=O)N1CCCCCC1 (configuration not stated) | -1
Cc1cc(C)nc(N2CC[C@H](Oc3ccccc3F)[C@@H](O)CC2)n1 | 3.72
COC(=O)c1ccc(-c2noc(CN(CCO)Cc3cccs3)n2)cc1 | 6.43
CCc1nccn1CC(=O)N1CCN(C2CCc3ccccc3C2)CC1 (configuration not stated) | -119
Cc1ccc(OCC(C)NS(C)(=O)=O)cc1C (configuration not stated) | 9.98
CC(O)CN(c1ccccc1)S(=O)(=O)c1cc(C(=O)O)cc2c1CCC2 (configuration not stated) | 11.1
Cc1nc(CN2CCCC2c2c(C)nn(C)c2Cl)no1 (configuration not stated) | 1.85
O=C(Cn1cccn1)N1CCc2[nH]nc(-c3ccc4c(c3)OCO4)c2C1 | -153
O=C(Cn1cc(-c2ccccc2)ncc1=O)Nc1ccncc1 | 11
CCN1CCC(CC(=O)NCCc2nc(O)cc(O)n2)CC1 | -4.76
Cc1cccc(NC(=O)N2CC(C(=O)NC(C)C)C3(CCOCC3)C2)c1 (configuration not stated) | -75
COc1ccc(NC(=O)N2CCCC2c2ccncc2)cn1 (configuration not stated) | 0.165
Cn1cccc1C(=O)NCc1cn2c(n1)CN(CC1CCOCC1)CC2 | 8.33
O=C(O)c1ccn(-c2ccccc2NS(=O)(=O)c2cccc(Cl)c2F)n1 | -3.36
COc1cccc2c1OCC(C(=O)N1CCN(C3CCSCC3)CC1)C2 (configuration not stated) | -1.62
Cc1nc(NCc2cccnc2)cc(C2COCCN2)n1 (configuration not stated) | 3.78
Cc1ncccc1C(=O)Nc1ccc2ccn(CCN(C)C)c2c1 | 4.08
CC(C)Sc1ccc(C(C)NC(=O)CNS(C)(=O)=O)cc1 (configuration not stated) | 3.92
O=C1N(CC2CC2)CCCC1(O)CN1CCc2[nH]ncc2C1 (configuration not stated) | -2.2

Structure (SMILES) | cytotoxicity at 10 µM [%]
COc1nccnc1N1CCN(Cc2ccc(F)cc2)C(=O)C1 | 1.27
COCCNC(=O)c1cc2c(s1)CCN2C(=O)c1ccccc1 | -12.9
Cc1ccc(C)c(OCC(O)Cn2ncc3cnn(C)c(=O)c32)c1 (configuration not stated) | 4.45
CCCN(CCC)C1(Cc2cc(-c3cccc(O)c3)on2)COC1 | -1.19
CCn1cc(S(=O)(=O)N2CCN(C(=O)c3cc(Br)cs3)CC2)c(C)n1 | 2.73
OCCOCCN1CCCC1c1nc2cc(F)ccc2[nH]1 (configuration not stated) | -17.5
CC(=O)N1CCN(CCNc2snc(Cl)c2C#N)CC1 | 5.69
CCCN(CC)C(=O)c1cc(Cn2c(C)nc3ccccc32)[nH]n1 | 36.7
CN(Cc1cnn(C)c1)C(=O)CCS(=O)(=O)c1ccc2c(c1)OCCO2 | -17
CCC(Oc1ccc(N(C)S(C)(=O)=O)cc1)C(=O)N(C)C (configuration not stated) | -4.97
CS(=O)(=O)N1CCC2(CN(C(=O)c3cccnc3)C2)C1 | -13
CNC(=O)[C@H]1C[C@@H]2CN(C(=O)c3cnc(C)cn3)C[C@@H]2N1C | -108
COc1ccccc1OCCC(=O)N1CCCC1Cn1cc(C)cn1 (configuration not stated) | 6.02
O=C(NCc1cccnc1-n1cncn1)C1CC2(CCNCC2)CN1 (configuration not stated) | 2.08
N[C@H]1CN(S(=O)(=O)Cc2ccccc2)C[C@@H]1C1CC1 | -133
Cc1ccc(-c2cn[nH]c2C2CCCN(c3nccc(N)n3)C2)cc1 (configuration not stated) | 15.6
CCOCCN1CCCC1CS(N)(=O)=O (configuration not stated) | 14.3
CC(C)c1nc(O)c2nnn(C[C@@H]3CCCN(Cc4ccsc4)C3)c2n1 | -4.6
CCc1cc(NCCCC2CCOC2)n2nccc2n1 (configuration not stated) | 5.04
Cn1ccc(C(=O)NC2CCC23CCN(Cc2nccs2)CC3)c1 (configuration not stated) | -136
CC(NC(=O)NCC(C)(C)C(N)=O)c1nc(-c2ccccc2)cs1 (configuration not stated) | 12.7
CCOCCCn1c(NC(=O)c2cnc(C)s2)nc2ccccc21 | -30
Cc1cc(NCCNc2cccnc2)nc(-c2ccccc2O)n1 | 47.9

Structure (SMILES) | cytotoxicity at 10 µM [%]
COC(=O)c1ccc(C(=O)N2CCC(c3nnc(C)s3)CC2)cc1 | 4.95
Cc1cnn(CC(C)NCc2ccc(OCc3ccncc3)cc2)c1 (configuration not stated) | 3.15
NC(=O)CCC1CCCN(Cc2cnc(N3CCCCC3)nc2)C1 (configuration not stated) | -11.1
Cn1nc(CN2CCOCC2)c2c1CN(Cc1ccsc1)C2 | -145
CCCc1cc(C(=O)Nc2nc(SC)ns2)n(C)n1 | 8.49
CCNC(=O)NC(C)(C)C(=O)NCc1cccc(N2CC=CC2)c1 | 7.35
CC(C)(CN1CCC2(CCCNC2)C1)N1CCOCC1 (configuration not stated) | -141
Cc1ccnc(C2COCCN2C)n1 (configuration not stated) | 3.59
Cc1cc(NCc2csc(-c3ccsc3)n2)no1 | -0.912
CC(C)c1nc(CSc2nnc(Cn3cncn3)o2)cs1 | 3.19
CC(C)OCCCNC(=O)CS(=O)(=O)Cc1cccc(Cl)c1 | 5.44
CCC1=N[C@@]2(CC[C@@H]3CN(Cc4ccc(F)cc4)C[C@@H]32)C(=O)N1C | -106
Cc1cnn(CC(C)Nc2nc3ccccc3o2)c1 (configuration not stated) | -9.49
Cc1cnc(N2CC[C@H]3[C@@H]2CCC(=O)N3c2ccccc2)nc1 | 4.15
COCCNC(=O)[C@H]1CN(Cc2cccs2)C[C@H]2OCC[C@@H]12 | 4
CCn1ccnc1CN1CCCN(C(=O)c2cncnc2C)CC1 | 5.65
Cc1ccc2c(c1)C1(CCNCC1)CC2N1CCOCC1 (configuration not stated) | -134
CCO[C@@H]1CCN(C(=O)c2cscn2)[C@@H]1Cc1cnn(C)c1 | 4.84
Cc1nc(Nc2ncc(C)s2)cc(C2CCCN2)n1 (configuration not stated) | 82
CNc1ncc(C(=O)N[C@H]2CN(CCCSC)C[C@@H]2C2CC2)cn1 | 1.33
